Data taken from ChEMBL document CHEMBL3393047, “Pyridine and pyridinone-based factor XIa inhibitors” (Bioorg Med Chem Lett, 2015).
pKi: −log10 of the molar value.

Assays:
Coagulation factor XI = Coagulation factor XI (Homo sapiens, UniProt P03951); assay: Inhibition of human coagulation factor 11a after 10 to 120 mins
Plasma = assay: Anticoagulant activity in human plasma assessed as concentration required to double the activated partial thromboplastin time; type: functional
Method in brief: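 In vitro clotting assay run in human plasma; activity read out as the activated partial thromboplastin time, and the value reported as EC2x, the concentration that doubles aPTT.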

Plasminogen = Plasminogen (Homo sapiens, UniProt P00747); assay: Inhibition of human plasmin
Chain of Plasminogen (P00747 97-580 limits assumed): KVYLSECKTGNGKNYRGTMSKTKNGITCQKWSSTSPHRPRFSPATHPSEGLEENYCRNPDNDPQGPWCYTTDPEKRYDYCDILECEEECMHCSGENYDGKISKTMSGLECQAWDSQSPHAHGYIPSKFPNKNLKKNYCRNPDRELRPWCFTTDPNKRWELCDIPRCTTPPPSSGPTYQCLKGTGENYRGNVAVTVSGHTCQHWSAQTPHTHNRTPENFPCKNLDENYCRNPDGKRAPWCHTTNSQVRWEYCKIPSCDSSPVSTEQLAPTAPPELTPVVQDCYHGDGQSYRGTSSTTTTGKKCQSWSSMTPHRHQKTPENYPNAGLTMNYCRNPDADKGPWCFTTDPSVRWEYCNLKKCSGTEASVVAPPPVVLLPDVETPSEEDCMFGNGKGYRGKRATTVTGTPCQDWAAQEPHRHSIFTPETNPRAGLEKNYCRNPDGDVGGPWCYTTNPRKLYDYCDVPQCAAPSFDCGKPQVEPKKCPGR
Chain of Plasminogen (P00747 581-810 limits assumed): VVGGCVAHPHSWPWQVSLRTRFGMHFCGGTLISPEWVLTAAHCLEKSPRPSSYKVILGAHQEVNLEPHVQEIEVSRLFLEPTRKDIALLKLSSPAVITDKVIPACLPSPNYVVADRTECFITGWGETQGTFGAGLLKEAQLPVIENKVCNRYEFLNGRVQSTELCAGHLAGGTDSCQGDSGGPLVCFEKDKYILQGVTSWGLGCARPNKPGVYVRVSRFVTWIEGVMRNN
Method in brief: (§1)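 Ki determined against purified human enzymes (selectivity panel of serine proteases).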

Trypsin = Trypsin (Homo sapiens, UniProt P07477+P07478+P35030); assay: Inhibition of human trypsin; type: protein assay; method in brief: as §1
Coagulation factor VII = biological target: T1, Coagulation factor VII (Homo sapiens, UniProt P08709); assay: Inhibition of human coagulation factor 7a; method in brief: as §1
T1 sequence (P08709 whole entry): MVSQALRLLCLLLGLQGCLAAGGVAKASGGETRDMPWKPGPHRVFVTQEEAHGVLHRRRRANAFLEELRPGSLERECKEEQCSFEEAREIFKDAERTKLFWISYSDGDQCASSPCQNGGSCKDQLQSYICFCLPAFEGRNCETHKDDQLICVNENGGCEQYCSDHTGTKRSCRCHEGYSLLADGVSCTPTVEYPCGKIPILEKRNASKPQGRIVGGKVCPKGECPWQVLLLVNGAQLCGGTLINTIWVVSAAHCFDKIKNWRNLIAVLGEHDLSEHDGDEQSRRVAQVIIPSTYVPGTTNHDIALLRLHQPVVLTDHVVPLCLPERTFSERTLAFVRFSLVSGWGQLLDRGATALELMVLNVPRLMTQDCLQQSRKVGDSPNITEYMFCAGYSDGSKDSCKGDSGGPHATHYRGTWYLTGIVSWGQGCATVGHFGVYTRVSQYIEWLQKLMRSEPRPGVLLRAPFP

[1] = biological target: Urokinase-type plasminogen activator (Homo sapiens, UniProt P00749); assay: Inhibition of human urokinase; method in brief: as §1
[2] = biological target: Tissue-type plasminogen activator (Homo sapiens, UniProt P00750); assay: Inhibition of human TPA; method in brief: as §1
Chain of Tissue-type plasminogen activator (P00750 whole entry): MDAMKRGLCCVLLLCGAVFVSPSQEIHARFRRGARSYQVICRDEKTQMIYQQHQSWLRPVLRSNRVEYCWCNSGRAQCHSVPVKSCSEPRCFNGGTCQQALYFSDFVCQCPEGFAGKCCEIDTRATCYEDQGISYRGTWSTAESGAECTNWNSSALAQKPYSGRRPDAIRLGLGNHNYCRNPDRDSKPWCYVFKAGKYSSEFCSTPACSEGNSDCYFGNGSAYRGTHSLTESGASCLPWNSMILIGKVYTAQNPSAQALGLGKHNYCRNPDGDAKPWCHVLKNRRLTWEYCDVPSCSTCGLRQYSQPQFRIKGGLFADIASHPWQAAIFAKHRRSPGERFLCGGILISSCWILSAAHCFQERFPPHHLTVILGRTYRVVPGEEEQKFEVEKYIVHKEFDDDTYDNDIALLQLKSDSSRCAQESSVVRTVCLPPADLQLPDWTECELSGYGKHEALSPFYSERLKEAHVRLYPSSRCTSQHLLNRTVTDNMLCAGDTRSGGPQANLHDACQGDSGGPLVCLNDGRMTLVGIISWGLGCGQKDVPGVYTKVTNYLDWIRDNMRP

Plasma kallikrein = Plasma kallikrein (Homo sapiens, UniProt P03952); assay: Inhibition of human plasma kallikrein; method in brief: as §1
Chain of Plasma kallikrein (P03952 20-390 limits assumed): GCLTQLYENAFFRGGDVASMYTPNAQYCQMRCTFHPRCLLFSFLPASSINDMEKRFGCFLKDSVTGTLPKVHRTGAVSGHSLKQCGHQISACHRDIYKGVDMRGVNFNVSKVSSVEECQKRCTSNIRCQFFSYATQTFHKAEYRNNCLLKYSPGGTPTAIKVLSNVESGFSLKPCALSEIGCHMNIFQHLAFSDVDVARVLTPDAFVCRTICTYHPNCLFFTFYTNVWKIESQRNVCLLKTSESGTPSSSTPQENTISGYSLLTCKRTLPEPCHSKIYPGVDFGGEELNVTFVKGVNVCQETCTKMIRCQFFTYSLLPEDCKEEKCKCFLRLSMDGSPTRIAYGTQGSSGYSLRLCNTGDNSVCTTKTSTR
Chain of Plasma kallikrein (P03952 391-638 limits assumed): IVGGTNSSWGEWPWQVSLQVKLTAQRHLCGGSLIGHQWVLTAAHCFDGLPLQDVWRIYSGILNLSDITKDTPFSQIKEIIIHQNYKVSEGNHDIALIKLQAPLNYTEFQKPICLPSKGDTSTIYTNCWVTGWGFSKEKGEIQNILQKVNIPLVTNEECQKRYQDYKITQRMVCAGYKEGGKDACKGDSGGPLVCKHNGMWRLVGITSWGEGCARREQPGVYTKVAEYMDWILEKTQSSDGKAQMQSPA

Coagulation factor IX = Coagulation factor IX (Homo sapiens, UniProt P00740); assay: Inhibition of human coagulation factor 9a; method in brief: as §1
Chain of Coagulation factor IX (P00740 47-191 limits assumed): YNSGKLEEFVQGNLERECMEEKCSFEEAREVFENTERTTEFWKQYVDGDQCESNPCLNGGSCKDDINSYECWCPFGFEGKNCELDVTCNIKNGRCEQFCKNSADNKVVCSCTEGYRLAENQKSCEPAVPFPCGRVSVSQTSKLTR
Chain of Coagulation factor IX (P00740 227-461 limits assumed): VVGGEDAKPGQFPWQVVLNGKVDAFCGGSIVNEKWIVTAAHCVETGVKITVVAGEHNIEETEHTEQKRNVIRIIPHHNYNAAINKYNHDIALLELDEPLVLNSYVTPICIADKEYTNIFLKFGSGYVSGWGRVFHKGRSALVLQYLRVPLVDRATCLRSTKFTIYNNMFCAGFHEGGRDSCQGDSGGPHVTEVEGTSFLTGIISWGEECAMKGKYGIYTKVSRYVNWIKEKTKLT

[3] = biological target: Vitamin K-dependent protein C (Homo sapiens, UniProt P04070); assay: Inhibition of human activated protein C; method in brief: as §1
Chain of Vitamin K-dependent protein C (P04070 43-197 limits assumed): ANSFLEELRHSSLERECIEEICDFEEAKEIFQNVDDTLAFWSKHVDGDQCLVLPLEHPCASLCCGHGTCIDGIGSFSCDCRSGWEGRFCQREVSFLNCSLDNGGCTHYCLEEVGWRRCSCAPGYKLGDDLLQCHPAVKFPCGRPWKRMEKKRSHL
Chain of Vitamin K-dependent protein C (P04070 212-461 limits assumed): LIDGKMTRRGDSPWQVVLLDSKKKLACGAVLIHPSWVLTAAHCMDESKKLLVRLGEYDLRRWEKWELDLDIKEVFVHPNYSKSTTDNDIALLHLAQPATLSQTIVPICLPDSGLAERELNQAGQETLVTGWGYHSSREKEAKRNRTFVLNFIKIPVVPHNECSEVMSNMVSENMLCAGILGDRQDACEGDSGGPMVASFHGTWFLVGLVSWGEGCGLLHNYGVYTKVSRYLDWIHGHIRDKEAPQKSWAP

Coagulation factor X = Coagulation factor X (Homo sapiens, UniProt P00742); assay: Inhibition of human coagulation factor 10a; method in brief: as §1
Chain of Coagulation factor X (P00742 41-179 limits assumed): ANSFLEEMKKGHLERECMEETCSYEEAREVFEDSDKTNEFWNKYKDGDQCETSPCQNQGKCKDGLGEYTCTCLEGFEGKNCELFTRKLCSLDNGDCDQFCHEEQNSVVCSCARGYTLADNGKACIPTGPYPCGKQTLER
Chain of Coagulation factor X (P00742 235-488 limits assumed): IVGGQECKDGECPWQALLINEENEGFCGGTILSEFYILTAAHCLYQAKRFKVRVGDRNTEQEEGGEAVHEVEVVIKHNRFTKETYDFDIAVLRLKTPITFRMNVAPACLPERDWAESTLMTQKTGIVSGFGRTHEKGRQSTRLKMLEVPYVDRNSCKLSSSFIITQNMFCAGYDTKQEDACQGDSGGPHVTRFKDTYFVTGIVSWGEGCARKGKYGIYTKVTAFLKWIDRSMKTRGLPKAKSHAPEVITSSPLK

[4] = Inhibition of human chymotrypsin; method in brief: as §1
Prothrombin = Prothrombin (Homo sapiens, UniProt P00734); assay: Inhibition of human thrombin; method in brief: as §1

Chain of Coagulation factor XI (P03951 19-387 limits assumed): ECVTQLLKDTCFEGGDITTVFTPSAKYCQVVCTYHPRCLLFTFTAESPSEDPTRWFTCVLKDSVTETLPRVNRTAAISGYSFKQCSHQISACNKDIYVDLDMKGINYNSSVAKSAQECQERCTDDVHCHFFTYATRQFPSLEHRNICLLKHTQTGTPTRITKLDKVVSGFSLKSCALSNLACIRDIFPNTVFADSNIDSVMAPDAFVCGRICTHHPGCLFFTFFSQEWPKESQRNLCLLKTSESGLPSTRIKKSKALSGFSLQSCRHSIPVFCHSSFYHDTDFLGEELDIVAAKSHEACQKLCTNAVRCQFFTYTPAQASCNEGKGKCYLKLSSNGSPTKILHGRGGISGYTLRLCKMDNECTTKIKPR
Chain of Coagulation factor XI (P03951 388-625 limits assumed): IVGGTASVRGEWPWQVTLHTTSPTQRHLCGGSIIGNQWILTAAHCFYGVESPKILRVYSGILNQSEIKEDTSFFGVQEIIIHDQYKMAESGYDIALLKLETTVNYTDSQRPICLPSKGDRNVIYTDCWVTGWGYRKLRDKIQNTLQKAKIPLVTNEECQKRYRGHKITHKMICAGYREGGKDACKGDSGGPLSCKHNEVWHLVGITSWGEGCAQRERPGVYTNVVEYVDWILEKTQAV

Compound	pKi (Coagulation factor XI)	also measured
NC[C@H]1CC[C@H](C(=O)N[C@@H](Cc2ccccc2)c2nccc(-c3ccccc3)n2)CC1	4.94	–
NC[C@H]1CC[C@H](C(=O)N[C@@H](Cc2ccccc2)c2nc(-c3ccc4c(N)n[nH]c4c3)c[nH]2)CC1	8.49	2aPTT (Plasma): 3 µM
NC[C@H]1CC[C@H](C(=O)N[C@@H](Cc2ccccc2)c2cccc(-c3ccc4c(N)n[nH]c4c3)c2)CC1	7.68	2aPTT (Plasma): 37 µM
NC[C@H]1CC[C@H](C(=O)N[C@H](Cc2ccccc2)c2cccc(-c3ccc4c(N)n[nH]c4c3)c2)CC1	5.21	–
NC[C@H]1CC[C@H](C(=O)NC(Cc2ccccc2)c2cc(-c3ccccc3)ccn2)CC1 (mixture of isomers)	6.42	–
NC[C@H]1CC[C@H](C(=O)NC(Cc2ccccc2)c2cncc(-c3ccccc3)c2)CC1 (mixture of isomers)	6.48	–
NC[C@H]1CC[C@H](C(=O)NC(Cc2ccccc2)c2ccnc(-c3ccccc3)c2)CC1 (mixture of isomers)	6.49	–
NC[C@H]1CC[C@H](C(=O)NC(Cc2ccccc2)c2cc(-c3ccccc3)cc[n+]2[O-])CC1 (mixture of isomers)	5.77	–
NC[C@H]1CC[C@H](C(=O)NC(Cc2ccccc2)c2cc(-c3ccccc3)ncn2)CC1 (mixture of isomers)	6.48	–
NC[C@H]1CC[C@H](C(=O)NC(Cc2ccccc2)c2cccc(-c3ccccc3)c2)CC1 (mixture of isomers)	6.03	–
NC[C@H]1CC[C@H](C(=O)NC(Cc2ccccc2)c2cc(-c3ccccc3)cc(Cl)n2)CC1 (mixture of isomers)	6.69	–
NC[C@H]1CC[C@H](C(=O)NC(Cc2ccccc2)c2cc(-c3ccccc3)cc(O)n2)CC1 (mixture of isomers)	6.95	–
COc1cc(-c2ccccc2)cc(C(Cc2ccccc2)NC(=O)[C@H]2CC[C@H](CN)CC2)n1 (mixture of isomers)	6.02	–
NC[C@H]1CC[C@H](C(=O)NC(Cc2ccccc2)c2cccc(-c3ccc4c(N)n[nH]c4c3)c2)CC1 (mixture of isomers)	7.38	2aPTT (Plasma): >40 µM
NC[C@H]1CC[C@H](C(=O)NC(Cc2ccccc2)c2cc(-c3ccc4c(N)n[nH]c4c3)ccn2)CC1 (mixture of isomers)	7.89	2aPTT (Plasma): 6 µM
NC[C@H]1CC[C@H](C(=O)NC(Cc2ccccc2)c2cc(-c3ccc4c(N)n[nH]c4c3)cc(=O)[nH]2)CC1 (mixture of isomers)	8.43	2aPTT (Plasma): 2.5 µM

Continued, in another order:

pKi (Coagulation factor XI)	Compound	also measured
7.92	NC[C@H]1CC[C@H](C(=O)N[C@@H](Cc2ccccc2)c2nc(-c3ccccc3)c(Cl)[nH]2)CC1	–
8.08	NC[C@H]1CC[C@H](C(=O)N[C@@H](Cc2ccccc2)c2cc(-c3ccc4c(N)n[nH]c4c3)ccn2)CC1	pKi (Plasminogen): < 4.66; Ki (Trypsin): 64 nM; 2aPTT (Plasma): 4.5 µM; pKi (Coagulation factor VII): < 4.96; pKi [1]: < 4.85; pKi [2]: < 4.66; pKi (Plasma kallikrein): 7.62; pKi (Coagulation factor IX): < 4.46; pKi [3]: < 4.67; pKi (Coagulation factor X): < 5.05; pKi [4]: < 4.68; pKi (Prothrombin): < 4.90
5.97	NC[C@H]1CC[C@H](C(=O)N[C@H](Cc2ccccc2)c2cc(-c3ccc4c(N)n[nH]c4c3)ccn2)CC1	–
4.52	NC[C@H]1CC[C@H](C(=O)NC(Cc2ccccc2)c2cccc(-c3ccccc3)n2)CC1 (mixture of isomers)	–
5.97	NC[C@H]1CC[C@H](C(=O)NC(Cc2ccccc2)c2cc(-c3ccccc3)c[n+]([O-])c2)CC1 (mixture of isomers)	–
5.60	NC[C@H]1CC[C@H](C(=O)NC(Cc2ccccc2)c2cc[n+]([O-])c(-c3ccccc3)c2)CC1 (mixture of isomers)	–
6.36	NC[C@H]1CC[C@H](C(=O)NC(Cc2ccccc2)c2cc(-c3ccccc3)c(F)cn2)CC1 (mixture of isomers)	–
6.64	NC[C@H]1CC[C@H](C(=O)NC(Cc2ccccc2)c2cc(-c3ccccc3)cc(N)n2)CC1 (mixture of isomers)	–
6.07	CNc1cc(-c2ccccc2)cc(C(Cc2ccccc2)NC(=O)[C@H]2CC[C@H](CN)CC2)n1 (mixture of isomers)	–
6.32	Cn1c(C(Cc2ccccc2)NC(=O)[C@H]2CC[C@H](CN)CC2)cc(-c2ccccc2)cc1=O (mixture of isomers)	–
